Experimental data published in ChEMBL document CHEMBL4699398, “The synthesis and biological evaluation of sanguinarine derivatives as anti-non-small cell lung cancer agents” (RSC Med Chem, 2020).
Calls of active or inactive are those of the source. The rule behind the calls is not given here.

Assays:
A549 [1] = assay: Induction of cell cycle arrest in human A549 cells assessed as accumulation in G0/G1 phase at 0.3 uM incubated for 24 hrs by […] propidium iodide staining based flow cytometry (reference value: 63.11 %); assay type: functional
NCI-H1975 [2] = assay: Induction of apoptosis in human H1975 cells assessed as necrotic cells at 3 uM after 48 hrs by Annexin V-FITC/7-AAD staining based flow cytometric method (reference value: 0.85 %); assay type: functional
A549 [3] = assay: Induction of cell cycle arrest in human A549 cells assessed as accumulation in G2/M phase at 1 uM incubated for 24 hrs by […] propidium iodide staining based flow cytometry (reference value: 22.46 %); assay type: functional
A549 [4] = assay: Induction of apoptosis in human A549 cells assessed as viable cells at 1 uM after 48 hrs by Annexin V-FITC/7-AAD staining based flow cytometric method (reference value: 93.10 %); assay type: functional; conditions: read-out: Activity
A549 [5] = assay: Induction of apoptosis in human A549 cells assessed as increase in cleaved caspase-9 level at 0.1 to 3 uM incubated for 24 hrs by Western blot analysis; assay type: functional, cell-based; conditions: dose microM 0.1-3, time 24.0 hrs
In short: (§1)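 After treatment, cells harvested and lysed in RIPA buffer; equal protein loaded on 12% SDS-PAGE and transferred to PVDF; blocked in 5% milk 2 h at room temperature; primary antibodies (AKT, p-AKT, cleaved caspase-3, cleaved caspase-9, PARP; GAPDH loading control) overnight at 4 °C; HRP secondaries 2 h at room temperature; chemiluminescent detection.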

NCI-H1975 [6] = assay: Induction of apoptosis in human H1975 cells assessed as late apoptotic cells at 0.3 uM after 48 hrs by Annexin V-FITC/7-AAD staining based flow cytometric method (reference value: 4.63 %); assay type: functional
NCI-H1975 [7] = assay: Induction of apoptosis in human H1975 cells assessed as viable cells at 1 uM after 48 hrs by Annexin V-FITC/7-AAD staining based flow cytometric method (reference value: 88.02 %); assay type: functional; conditions: read-out: Activity
A549 [8] = assay: Induction of cell cycle arrest in human A549 cells assessed as accumulation in S phase at 0.3 uM incubated for 24 hrs by […] propidium iodide staining based flow cytometry (reference value: 14.16 %); assay type: functional
A549 [9] = assay: Induction of cell cycle arrest in human A549 cells assessed as accumulation in G0/G1 phase at 1 uM incubated for 24 hrs by […] propidium iodide staining based flow cytometry (reference value: 63.11 %); assay type: functional
NCI-H1975 [10] = assay: Induction of apoptosis in human H1975 cells assessed as late apoptotic cells at 1 uM after 48 hrs by Annexin V-FITC/7-AAD staining based flow cytometric method (reference value: 4.63 %); assay type: functional
A549 [11] = assay: Induction of apoptosis in human A549 cells assessed as necrotic cells at 0.3 uM after 48 hrs by Annexin V-FITC/7-AAD staining based flow cytometric method (reference value: 0.70 %); assay type: functional
A549 [12] = assay: Induction of apoptosis in human A549 cells assessed as increase in ROS production incubated for 20 mins by DCFH-DA staining based flow cytometry analysis; assay type: functional, cell-based; conditions: dose microM 0.3-3, time 20.0 min
In short: (§2)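 At 20 min after compound treatment, cells washed in PBS and loaded with 10 μM DCFH-DA in phenol red-free DMEM for 30 min at 37 °C in the dark; washed three times with PBS; DCF fluorescence of ROS-positive cells measured by flow cytometry with excitation at 488 nm.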

NCI-H1975 [13] = assay: Induction of apoptosis in human H1975 cells assessed as increase in ROS production incubated for 20 mins by DCFH-DA staining based flow cytometry analysis; assay type: functional, cell-based; conditions: dose microM 0.3-3, time 20.0 min; in short: as §2
NCI-H1975 [14] = assay: Induction of apoptosis in human H1975 cells assessed as early apoptotic cells at 0.3 uM after 48 hrs by Annexin V-FITC/7-AAD staining based flow cytometric method (reference value: 6.50 %); assay type: functional
A549 [15] = assay: Induction of apoptosis in human A549 cells assessed as increase in cleaved caspase-3 level at 0.1 to 3 uM incubated for 24 hrs by Western blot analysis; assay type: functional, cell-based; conditions: dose microM 0.1-3, time 24.0 hrs; in short: as §1
A549 [16] = assay: Induction of cell cycle arrest in human A549 cells assessed as accumulation in S phase at 1 uM incubated for 24 hrs by […] propidium iodide staining based flow cytometry (reference value: 14.16 %); assay type: functional
A549 [17] = assay: Induction of apoptosis in human A549 cells assessed as increase in cleaved PARP level at 0.1 to 3 uM after 24 hrs by Western blot analysis; assay type: functional, cell-based; conditions: dose microM 0.1-3, time 24.0 hrs; in short: as §1
A549 [18] = assay: Induction of apoptosis in human A549 cells assessed as early apoptotic cells at 0.3 uM after 48 hrs by Annexin V-FITC/7-AAD staining based flow cytometric method (reference value: 3.26 %); assay type: functional
NCI-H1975 [19] = assay: Induction of cell cycle arrest in human H1975 cells assessed as accumulation in G0/G1 phase at 1 uM incubated for 24 hrs by […] propidium iodide staining based flow cytometry (reference value: 62.86 %); assay type: functional
NCI-H1975 [20] = assay: Induction of apoptosis in human H1975 cells assessed as increase in Akt level at 0.1 to 3 uM incubated for 24 hrs by Western blot analysis; assay type: functional, cell-based; conditions: dose microM 0.1-3, time 24.0 hrs; in short: as §1
NCI-H1975 [21] = assay: Induction of apoptosis in human H1975 cells assessed as increase in cleaved PARP level at 0.1 to 3 uM after 24 hrs by Western blot analysis; assay type: functional, cell-based; conditions: dose microM 0.1-3, time 24.0 hrs; in short: as §1
A549 [22] = assay: Induction of apoptosis in human A549 cells assessed as necrotic cells at 3 uM after 48 hrs by Annexin V-FITC/7-AAD staining based flow cytometric method (reference value: 0.70 %); assay type: functional
A549 [23] = assay: Induction of apoptosis in human A549 cells assessed as increase in Akt level at 0.1 to 3 uM incubated for 24 hrs by Western blot analysis; assay type: functional, cell-based; conditions: dose microM 0.1-3, time 24.0 hrs; in short: as §1
NCI-H1975 [24] = assay: Induction of apoptosis in human H1975 cells assessed as viable cells at 0.3 uM after 48 hrs by Annexin V-FITC/7-AAD staining based flow cytometric method (reference value: 88.02 %); assay type: functional; conditions: read-out: Activity
A549 [25] = assay: Induction of apoptosis in human A549 cells assessed as early apoptotic cells at 3 uM after 48 hrs by Annexin V-FITC/7-AAD staining based flow cytometric method (reference value: 3.26 %); assay type: functional
A549 [26] = assay: Induction of apoptosis in human A549 cells assessed as late apoptotic cells at 3 uM after 48 hrs by Annexin V-FITC/7-AAD staining based flow cytometric method (reference value: 2.94 %); assay type: functional

CN1c2c(ccc3cc4c(cc23)OCO4)-c2ccc3c(c2C1N1CCOCC1)OCO3 (stereo unspecified)
Activity (A549 [1]): 64.85% | Activity (NCI-H1975 [2]): 4.59% | Activity (A549 [3]): 14.29% | viability at 1 µM (A549 [4]): 78.3% | Activity (A549 [5]): Active | Activity (NCI-H1975 [6]): 5.55% | viability at 1 µM (NCI-H1975 [7]): 67.4% | Activity (A549 [8]): 14.84% | Activity (A549 [9]): 70.03% | Activity (NCI-H1975 [10]): 19.17% | Activity (A549 [11]): 8.73% | Activity (A549 [12]): Dose-dependent effect | Activity (NCI-H1975 [13]): Dose-dependent effect | Activity (NCI-H1975 [14]): 10.94% | Activity (A549 [15]): Active | Activity (A549 [16]): 15.64% | Activity (A549 [17]): Active | Activity (A549 [18]): 4.92% | Activity (NCI-H1975 [19]): 67.32% | Activity (NCI-H1975 [20]): Active | Activity (NCI-H1975 [21]): Active | Activity (A549 [22]): 1.65% | Activity (A549 [23]): Active | viability at 0.3 µM (NCI-H1975 [24]): 82.5% | Activity (A549 [25]): 3.91% | Activity (A549 [26]): 93.73%
